Test results from ChEMBL document CHEMBL1123588, “Synthesis and antisecretory and antiulcer activities of derivatives and analogues of 2-(2-pyridyl)tetrahydrothiophene-2-carbothioamide” (1987).

Key:
[1] = tested on: Rattus norvegicus; experiment: Antisecretory activity against histamine stimulated gastric acid secretion in Shay rats by peroral administration of 30 mg /kg was determined: activity not statistically significant; format: functional; settings: Stomach, po
Outline: (§1)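 Female OFA rats, 150–175 g, six per group, fasted 24 h with water allowed. Dose given orally in 10% gum arabic (5 mL/kg) 1 h before histamine 100 mg/kg sc. Promethazine 10 mg/kg ip 30 min before histamine; pylorus ligated under chloral hydrate 30 min after. Juice collected 2 h, titrated with 0.1 N NaOH. Acid output compared with controls by Student's t test.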

[2] = tested on: Rattus norvegicus; experiment: Antiulcer activity against restraint-induced gastric erosions in rats, following 100 mg/kg p.o. administration.; format: functional, Stomach; settings: route oral
Outline: (§2)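 Restraint-stress erosions (Rossi): female OFA rats, 150–175 g, six per group, fasted 24 h. Oral dose in 10% gum arabic (5 mL/kg) 1 h before restraint in wire-netting cages. Rats killed 24 h later and gastric mucosal erosions assessed. A rat counted protected with no erosion; read-out is % protected rats.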

[3] = species: Rattus norvegicus; experiment: Antisecretory activity against histamine stimulated gastric acid secretion in Shay rats expressed as ED50; format: functional; settings: Stomach
Outline: (§3)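 Histamine-stimulated Shay rats: females (OFA, 150–175 g, n=6/group), fasted 24 h. Oral dosing in 10% gum arabic, 1 h pre-histamine (100 mg/kg sc), promethazine 10 mg/kg ip pretreatment. Pylorus ligation under chloral hydrate; 2 h gastric juice titrated with 0.1 N NaOH. Lower doses tested when 30 mg/kg gave >80% inhibition; ED50 from regression line.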

[4] = species: Rattus norvegicus; experiment: Antiulcer activity by protection of restraint-induced gastric erosions in rats, by using the technique of Rossi was determined at peroral dose of; format: functional, Stomach; outline: as §2
[5] = tested on: Rattus norvegicus; experiment: Antisecretory activity against histamine stimulated gastric acid secretion in Shay rats by peroral administration of 30 mg /kg was determined; format: functional; settings: Stomach, po; outline: as §1
[6] = species: Rattus norvegicus; experiment: Antisecretory activity against histamine stimulated gastric acid secretion in Shay rats expressed as ED50; value ranges from (0.5-2); format: functional; settings: Stomach; outline: as §3
[7] = tested on: Rattus norvegicus; experiment: Antiulcer activity by protection of restraint-induced gastric erosions in rats, by using the technique of Rossi was determined at peroral dose of 10 mg/kg; format: functional, Stomach; settings: route oral; outline: as §2
[8] = tested on: Rattus norvegicus; experiment: Antiulcer activity by protection of restraint-induced gastric erosions in rats, by using the technique of Rossi was determined at peroral dose of 4.5 mg/kg; format: functional, Stomach; settings: route oral; outline: as §2
[9] = species: Rattus norvegicus; experiment: Antisecretory activity against histamine stimulated gastric acid secretion in Shay rats expressed as ED50; value ranges from (0.1-2.2); format: functional; settings: Stomach; outline: as §3
[10] = tested on: Rattus norvegicus; experiment: Antisecretory activity against histamine stimulated gastric acid secretion in Shay rats by peroral administration of 30 mg /kg was determined :activity not statistically significant; format: functional; settings: Stomach, po; outline: as §1
[11] = species: Rattus norvegicus; experiment: Antisecretory activity against histamine stimulated gastric acid secretion in Shay rats expressed as ED50; value ranges from (1.0-6.5); format: functional; settings: Stomach; outline: as §3
[12] = tested on: Rattus norvegicus; experiment: Antiulcer activity by protection of restraint-induced gastric erosions in rats, by using the technique of Rossi was determined at peroral dose of 5 mg/kg; format: functional, Stomach; settings: route oral; outline: as §2
[13] = species: Rattus norvegicus; experiment: Antisecretory activity against histamine stimulated gastric acid secretion in Shay rats expressed as ED50 value ranges from (0.6-3.8); format: functional; settings: Stomach; outline: as §3
[14] = species: Rattus norvegicus; experiment: animal or person; settings: Stomach
[15] = species: Rattus norvegicus; experiment: Antisecretory activity against histamine stimulated gastric acid secretion in Shay rats expressed as ED50 value ranges from (2.7-12.3); format: functional; settings: Stomach; outline: as §3
[16] = species: Rattus norvegicus; experiment: Antisecretory activity against histamine stimulated gastric acid secretion in Shay rats expressed as ED50 value ranges from (2.5-12.1); format: functional; settings: Stomach; outline: as §3
[17] = tested on: Rattus norvegicus; experiment: Antiulcer activity by protection of restraint-induced gastric erosions in rats, by using the technique of Rossi was determined at peroral dose of 30 mg/kg; format: functional, Stomach; settings: route oral; outline: as §2
[18] = species: Rattus norvegicus; experiment: Antisecretory activity against histamine stimulated gastric acid secretion in Shay rats expressed as ED50; value ranges from(0.5-22.3).; format: functional; settings: Stomach; outline: as §3

| SMILES | Protection [2] [%] | ED50 [3] [mg/kg] | inhibition in vivo at 30 mg/kg [5] [%] | also measured |
| --- | --- | --- | --- | --- |
| CN1CCN(C(=S)C2(c3ccccn3)CCCS2)CC1 (stereo unspecified) | 0 | > 30 |  | inhibition in vivo at 30 mg/kg [1]: 8% |
| CCCCCCCCCCCC/N=C(\S)C1(c2ccccn2)CCCS1 (stereo unspecified) |  | > 30 | 0 | Protection [4]: 0% |
| C/N=C(\S)C1(c2cc(C)ccn2)CCCS1 (stereo unspecified) |  |  |  | ED50 [6]: 1 mg/kg; Protection [7]: 83% |
| C/N=C(\S)C1(c2ccccn2)CCCO1 (stereo unspecified) |  |  |  | Protection [8]: 66%; ED50 [9]: 0.5 mg/kg |
| S=C(Nc1ccccc1)C1(c2ccccn2)CCCS1 (stereo unspecified) |  | > 30 |  | inhibition in vivo at 30 mg/kg [10]: 0% |
| C/N=C(\S)C1(c2ccccn2)CCCCS1 (stereo unspecified) |  |  |  | ED50 [11]: 2.6 mg/kg; Protection [7]: 100% |
| C/N=C(\S)C1(c2ccccn2)OCCCS1 (stereo unspecified) |  | 1.6 |  | Protection [12]: 50% |
| S=C(NCc1ccccc1)C1(c2ccccn2)CCCS1 (stereo unspecified) | 100 | ≤ 30 | 58 |  |
| Cc1cnc2c(c1)CCCC2C(N)=S (stereo unspecified) [TIQUINAMIDE] |  |  |  | ED50 [13]: 1.6 mg/kg |
| CN(C)C(=S)C1(c2ccccn2)CCCS1 (stereo unspecified) | 83 | < 30 | 74 |  |
| CN/C(=N\CCSCc1nc[nH]c1C)NC#N [CIMETIDINE] | 50 |  |  | ED50 [14]: 30 mg/kg |
| C/N=C(\S)C1(c2ccc(C)cn2)CCCS1 (stereo unspecified) |  |  |  | ED50 [15]: 5.7 mg/kg; Protection [7]: 60% |
| CCCCCCC/N=C(\S)C1(c2ccccn2)CCCS1 (stereo unspecified) | 33 | > 30 | 0 |  |
| C/N=C(\S)C1(c2cnccn2)CCCS1 (stereo unspecified) | 100 | > 30 | 38 |  |
| CCCC/N=C(\S)C1(c2ccccn2)CCCS1 (stereo unspecified) |  |  |  | ED50 [16]: 5.5 mg/kg; Protection [17]: 100% |
| C/N=C(\S)C1(c2cccnn2)CCCS1 (stereo unspecified) | 100 |  |  |  |
| CCCCc1ccnc(C2(/C(S)=N/C)CCCS2)c1 (stereo unspecified) | 100 | < 30 | 78 |  |
| NC(=S)C1(c2ccccn2)CCCS1 (stereo unspecified) | 100 |  |  | ED50 [18]: 3.2 mg/kg |
